In PMC4230422 (Journal of Experimental & Clinical Cancer Research : CR, 2014):

Columns and labels:
639-V [1] = assay: CellTiter-Glo ATP cell viability assay, 639-V; type: cell-based, human; conditions: 72 h of HDAC8 inhibitor treatment
Method in brief: (§1)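 UCCs kept in DMEM GlutaMAX-I plus 10% FCS at 37°C, 5% CO2. Cells seeded in 96-well plates and grown 24 h, then given one treatment at the indicated inhibitor concentrations (10 mM DMSO stock) or DMSO for 72 h. Viable cells read as total cellular ATP by CellTiter-Glo luminescence. IC50 and dose-response curves fitted by non-linear regression.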

RT-112 [2] = assay: CellTiter-Glo ATP cell viability assay, RT-112; type: cell-based, human; conditions: RT-112, 72 h of HDAC8 inhibitor treatment
Method in brief: as §1

VM-CUB1 [3] = assay: Colony forming assay, VM-CUB1; type: cell-based, human; conditions: VM-CUB1, 72 h treatment at IC50 concentrations
Method in brief: (§2)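 After a single 72 h inhibitor or DMSO treatment, cells were replated at 500 to 1,000 cells per well in 6-well plates and grown 10 days. Then PBS-washed, fixed briefly in 50% methanol and 10 min in 100% methanol, and Giemsa-stained. Colony number and size measured by image analysis against the DMSO control.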

VM-CUB1 [4] = assay: CellTiter-Glo ATP cell viability assay, VM-CUB1; type: cell-based, human; conditions: VM-CUB1, 72 h of HDAC8 inhibitor treatment
Method in brief: as §1

[5] = tested on: Normal Uroepithelial Control; assay: CellTiter-Glo ATP cell viability assay, normal uroepithelial control; type: cell-based, human; conditions: 72 h of HDAC8 inhibitor treatment
Method in brief: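 Normal urothelial cells isolated from ureters after nephrectomy, grown in keratinocyte serum-free medium with 0.25 ng/ml EGF and 12.5 μg/ml bovine pituitary extract. Seeded in 96-well plates for 24 h, then treated once with the indicated inhibitor concentrations (10 mM DMSO stock) or DMSO for 72 h. Read by CellTiter-Glo total-ATP luminescence. IC50 from non-linear regression.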

SW-1710 [6] = assay: CellTiter-Glo ATP cell viability assay, SW-1710; type: cell-based, human; conditions: SW-1710, 72 h of HDAC8 inhibitor treatment
Method in brief: as §1

UM-UC-3 [7] = assay: CellTiter-Glo ATP cell viability assay, UM-UC-3; type: cell-based, human; conditions: UM-UC-3, 72 h of HDAC8 inhibitor treatment
Method in brief: as §1

UM-UC-3 [8] = assay: Colony forming assay, UM-UC-3; type: cell-based, human; conditions: UM-UC-3, 72 h treatment at IC50 concentrations
Method in brief: as §2

[9] = tested on: acetylated histone H3 and H4; assay: Western blot of histone H3 and H4 acetylation; type: cell-based, human; conditions: for H4 acetylation: 639-V, inhibitor IC50, 72 h
Method in brief: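 Histone acetylation checked after 72 h inhibitor or DMSO treatment. 1 μg of each sample run on 15% SDS-PAGE and transferred to PVDF. Probed for acetylated H3 (1:2,000), total H3 (1:1,000), acetylated H4 (1:1,000) and total H4 (1:500). Blocking in 5% milk/TBST, primary 1 h at room temperature or overnight at 4°C, HRP-conjugated secondaries.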

HDAC1, HDAC2 and HDAC3 = assay: Expression of other class I HDACs; type: cell-based, human; conditions: SW-1710 and VM-CUB1 cells, inhibitor IC50, 72 h, western blot
[10] = tested on: thymidylate synthase (TS); assay: Western blot of thymidylate synthase in UCCs; type: cell-based, human; conditions: inhibitor IC50, 72 h
[11] = tested on: urothelial cancer cell lines (UCCs); assay: CellTiter-Glo ATP cell viability assay, urothelial cancer cell line panel; type: cell-based, human; conditions: 72 h inhibitor treatment
Method in brief: as §1

VM-CUB1 [12] = assay: Wound healing migration assay, VM-CUB1; type: cell-based, human; conditions: VM-CUB1, IC50 concentrations, especially after 6 - 12 h
p21 = assay: Western blot of p21 in UCCs; type: cell-based, human
acetylated α-tubulin = assay: Western blot of acetylated α-tubulin in UCCs; type: cell-based, human; conditions: all cell lines, inhibitor IC50, 72 h
UM-UC-3 [13] = assay: Wound healing migration assay, UM-UC-3; type: cell-based, human; conditions: UM-UC-3, IC50 concentrations, especially after 6 - 12 h
HDAC6 = conditions: in vitro; cited from earlier work
SW-1710 [14] = assay: Colony forming assay, SW-1710; type: cell-based, human; conditions: SW-1710, 72 h treatment at IC50 concentrations
Method in brief: as §2

RT-112 [15] = assay: Colony forming assay, RT-112; type: cell-based, human; conditions: RT-112, 72 h treatment at IC50 concentrations
Method in brief: as §2

[16] = tested on: urothelial cancer cell lines (UCCs); assay: Cell cycle analysis by flow cytometry; type: cell-based, human; conditions: for G1-fraction / G2/M-arrest: VM-CUB1, SW-1710, 639-V and UM-UC-3 cells, inhibitor IC50, 72 h; for sub-G1 fraction: VM-CUB1 and SW-1710, inhibitor IC50, 72 h
Method in brief: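 UCCs grown in DMEM GlutaMAX-I with 10% FCS at 37°C and 5% CO2. One inhibitor dose was given 24 h after seeding (10 mM DMSO stock), with DMSO as solvent control and the pan-HDAC inhibitor SAHA (2.5 μM). After 72 h, attached and floating cells were stained in PI buffer (50 μg/ml PI, 0.1% sodium citrate, 0.1% Triton X-100) and run on flow cytometry. Sub-G1 counted as apoptotic.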

639-V [17] = assay: Colony forming assay, 639-V; type: cell-based, human; conditions: 72 h treatment at IC50 concentrations
Method in brief: as §2

PARP = assay: Western blot of PARP cleavage in UCCs; type: cell-based, human; conditions: SW-1710, inhibitor IC50, 72 h
[18] = VM-CUB1, SW-1710 and UM-UC-3 cells
[19] = SW-1710 and 639-V, inhibitor IC50, 72 h

Compound | IC50 (639-V [1]) | IC50 (RT-112 [2]) | clonogenic growth (VM-CUB1 [3]) | IC50 (VM-CUB1 [4]) | IC50 [5] | IC50 (SW-1710 [6]) | IC50 (UM-UC-3 [7]) | clonogenic growth (UM-UC-3 [8]) | H4 acetylation [9] | protein expression of HDAC1 and HDAC2/3 (HDAC1, HDAC2 and HDAC3) | expression of thymidylate synthase (TS) ([10]; 639-V and RT-112 cells) | expression of thymidylate synthase (TS) [10, 18] | viability of all UCCs [11] | wound healing (relative scratch size) vs DMSO control (VM-CUB1 [12]) | p21 expression (p21; [19]) | wound healing (relative scratch size) vs DMSO control (UM-UC-3 [13]) | inhibition of HDAC6 (HDAC6) | clonogenic growth (SW-1710 [14]) | clonogenic growth (RT-112 [15]) | G1-fraction [16] | other results
O=C(NO)c1cccc2ccccc12 [Compound 2, 1-napthohydroxamic acid, reference compound] | ≥ 50 µM | ≥ 50 µM | inhibited clonogenicity | ≥ 50 µM | ≥ 50 µM | ≥ 50 µM | ≥ 50 µM |  |  |  |  |  |  |  |  |  |  |  |  |  | IC50 (RT-112 [2]; listed as c2): > 50 µM
O=C(/C=C/Cc1cccc2ccccc12)NO [Compound 5, δ-naphtyl-trans 2-butenoil hydroxamic acid] | 12.6 µM | 9.7 µM | completely abolished | 18.7 µM | 24.2 µM | 20.8 µM | 18.9 µM | moderate reduction of colony numbers | slight increase | slightly reduced | No effects | weakly reduced | significantly reduced | clear difference | decreased | clear difference | do not inhibit HDAC6 efficiently | no effect | moderate reduction of colony numbers | significant decrease | IC50 (RT-112 [2]; listed as c5): ~9.7 µM; acetylated α-tubulin (acetylated α-tubulin; listed as c5): strong increase; G2/M-arrest [16]: indications of a G2/M-arrest; sub-G1 fraction [16]: significant increase; clonogenic growth (639-V [17]): moderate reduction of colony numbers
O=C(NO)c1ccc(-c2cccc3ccccc23)cc1 [Compound 6, 4-naphtyl-benzoil hydroxamic acid] | 18.6 µM | 9.1 µM | most efficient | 16 µM | 10.2 µM | 18.8 µM | 18.2 µM | most efficient | slight increase | slightly reduced | No effects | weakly reduced | significantly reduced | clear difference | decreased | clear difference | do not inhibit HDAC6 efficiently | active | active | significant decrease | cleavage of PARP (PARP): Increased cleavage of PARP; IC50 (RT-112 [2]; listed as c6): ~9.1 µM; p21 expression (p21; UM-UC-3, inhibitor IC50, 72 h): decreased; acetylated α-tubulin (acetylated α-tubulin; listed as c6): strong increase; G2/M-arrest [16]: indications of a G2/M-arrest; sub-G1 fraction [16]: significant increase; clonogenic growth (639-V [17]): most efficient
O=C(CCCCCCC(=O)Nc1ccccc1)NO [SAHA, suberoylanilide hydroxamic acid, reference compound] |  |  |  |  |  |  |  |  |  |  |  |  |  |  |  |  |  |  |  |  | histone H3 or H4 acetylation ([9]; SAHA control): led to a change
